Test results taken from publication PMC12560046 (RSC Chemical Biology, 2025).

Columns and labels:
hepatitis B virus (HBV) [1] = details: HepAD38 cells, 1–10 μM; cited from earlier work
hepatitis B virus (HBV) [2] = test: Reduction of intracellular HBV rcDNA in HepAD38 cells; format: cell-based; details: qPCR, relative to 0.5% DMSO vehicle
HepAD38 cells = test: Cytotoxicity in HepAD38 cells; format: cell-based; details: read-out: Cytotoxicity CC50, MTS assay, 0 to 100 μM
hepatitis B virus (HBV) [3] = test: Inhibition of HBsAg secretion in HBV-replicating HepAD38 cells; format: cell-based; details: for Inhibition of HBsAg secretion (in words): 5 μM, relative to vehicle 0.5% DMSO
Method in brief: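 HepAD38 cells carry an integrated HBV genome under a tetracycline-regulated promoter, […]. Cells were treated with test compound. HBsAg secreted into the culture supernatant was quantified by ELISA. Selectivity index was taken as CC50/IC50.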

[4] = Cytotoxicity in HepAD38 cells; format: cell-based; details: human, Cytotoxicity CC50, HepAD38 cells, MTS assay, 0 to 100 μM

SMILES | Effect on cccDNA levels (in words) (hepatitis B virus (HBV) [1]) | rcDNA inhibition [%]: compound (5 μM) (hepatitis B virus (HBV) [2]) | CC50 (HepAD38 cells) [µM] | Inhibition of HBsAg secretion (in words) (hepatitis B virus (HBV) [3]; HepAD38 cells) | Selectivity index: CC50/IC50 (hepatitis B virus (HBV) [3]; HepAD38 cells, CC50 (MTS) / HBsAg IC50) | IC50 (hepatitis B virus (HBV) [3]; Hepatitis B virus, HePAD38, read-out: HBsAg IC50) [µM] | CC50 at 14 days [4] [µM]
C[C@@]1(CO)[C@H](O)CC[C@@]2(C)[C@H]1CC[C@H]1C[C@@H]3C[C@@]12CC[C@]3(O)CO [aphidicolin] | effectively reduces cccDNA levels in a dose-dependent manner |  |  |  |  |  | 
CC[C@]12C=CCN3CC[C@]4(C(=C(C(=O)OC)C1)Nc1ccccc14)[C@@H]32 [compound 6, tabersonine] |  | minimal or no effect | 41.8 ± 3.1 | only modest inhibitory activity | 2.86 | 14.6 ± 4.1 | 
CCOC(=O)C1=C[C@]2(CC)CCCN3CCc4c(n1c1ccccc41)[C@@H]32 [compound 8, vinpocetine] |  | minimal or no effect |  | negligible inhibitory effects |  |  | > 100
